In ChEMBL document CHEMBL4184191, “Immunoproteasome inhibition and bioactivity of thiasyrbactins” (2018):
Active and inactive are the calls of the source. The calls are words filed in the database; no cut-off is given here.

What was measured:
[1] = molecular target: T1, Proteasome Macropain subunit MB1 (Homo sapiens) (UniProt P28074); test: Inhibition of 20s constitutive proteasome chymotrypsin-like activity in human erythrocytes using Suc-LLVY-Glo as substrate pretreated for 2 hrs followed by substrate addition measured after 10 mins by luminescence assay; type: cell-based
T1 sequence (whole entry): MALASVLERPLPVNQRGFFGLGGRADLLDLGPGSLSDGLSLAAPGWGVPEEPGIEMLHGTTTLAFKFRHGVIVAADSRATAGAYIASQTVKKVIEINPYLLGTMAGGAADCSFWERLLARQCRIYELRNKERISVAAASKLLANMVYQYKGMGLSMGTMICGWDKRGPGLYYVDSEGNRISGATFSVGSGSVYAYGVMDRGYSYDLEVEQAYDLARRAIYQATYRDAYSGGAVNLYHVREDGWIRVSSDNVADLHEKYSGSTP
Procedure, shortened: (§1)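 Purified human 20S proteasome was used: constitutive enzyme from erythrocytes, immunoproteasome from PBMCs, each at 2.2 ng/µl. It was preincubated with inhibitor (0 to 10 µM) in 10 mM HEPES pH 7.3 for 2 h at 37 °C. An equal volume of luminogenic substrate was then added ([…], […], Suc-LLVY-Glo for β5), and luminescence was read 10 min later. Runs were in triplicate, and Ki-50 values were fitted and averaged.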

[2] = molecular target: T2, Proteasome component C5 (Homo sapiens) (UniProt P20618); test: Inhibition of 20s constitutive proteasome caspase-like activity in human erythrocytes using […] as substrate pretreated for 2 hrs followed by substrate addition measured after 10 mins by luminescence assay; type: cell-based; procedure, shortened: as §1
T2 sequence (whole entry): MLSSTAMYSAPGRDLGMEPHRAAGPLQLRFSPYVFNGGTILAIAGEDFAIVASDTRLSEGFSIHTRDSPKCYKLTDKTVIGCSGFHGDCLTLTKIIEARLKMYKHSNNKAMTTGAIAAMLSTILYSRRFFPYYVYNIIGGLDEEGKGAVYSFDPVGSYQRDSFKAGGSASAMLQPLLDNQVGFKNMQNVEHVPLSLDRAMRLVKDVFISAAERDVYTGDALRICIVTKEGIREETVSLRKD

[3] = molecular target: Proteasome Macropain subunit (Homo sapiens) (UniProt P49721); test: Inhibition of 20s constitutive proteasome trypsin-like activity in human erythrocytes using […] as substrate pretreated for 2 hrs followed by substrate addition measured after 10 mins by luminescence assay; type: cell-based; procedure, shortened: as §1
[4] = molecular target: T1, Proteasome Macropain subunit MB1 (Homo sapiens); test: Inhibition of immunoproteasome chymotrypsin-like activity in human […] using Suc-LLVY-Glo as substrate pretreated for 2 hrs followed by substrate addition measured after 10 mins by luminescence assay; type: cell-based; procedure, shortened: as §1
[5] = molecular target: T2, Proteasome component C5 (Homo sapiens); test: Inhibition of immunoproteasome caspase-like activity in human […] using […] as substrate pretreated for 2 hrs followed by substrate addition measured after 10 mins by luminescence assay; type: cell-based; procedure, shortened: as §1
[6] = molecular target: Proteasome Macropain subunit (Homo sapiens) (UniProt P49721); test: Inhibition of immunoproteasome trypsin-like activity in human […] using […] as substrate pretreated for 2 hrs followed by substrate addition measured after 10 mins by luminescence assay; type: cell-based; procedure, shortened: as §1
[7] = organism: Homo sapiens; test: Cytotoxicity against human SK-N-BE(2)C cells assessed as reduction in cell viability after 24 hrs […]; type: functional, cell-based
[8] = system: SK-N-SH; test: Cytotoxicity against human SK-N-SH cells assessed as reduction in cell viability after 24 hrs […]; type: functional, cell-based
[9] = organism: Homo sapiens; test: Cytotoxicity against human MYCN2 cells assessed as reduction in cell viability after 24 hrs […]; type: functional, cell-based
[10] = system: SK-N-SH; test: Cytotoxicity against human SK-N-SH cells assessed as reduction in cell viability at 0.01 to 1 uM after 24 hrs […]; type: functional
[11] = Cytotoxicity against human MYCN2 cells assessed as reduction in cell viability at 0.01 to 1 uM after 24 hrs […]; type: functional
[12] = molecular target: T1, Proteasome Macropain subunit MB1 (Homo sapiens); test: Stimulation of immunoproteasome chymotrypsin-like activity in human […] at 1 uM using Suc-LLVY-Glo as substrate pretreated for 2 hrs followed by substrate addition measured after 10 mins by luminescence assay; type: cell-based
[13] = system: SK-N-SH; test: Cytotoxicity against human SK-N-SH cells assessed as reduction in cell viability at 0.1 to 1 uM after 24 hrs […]; type: functional, cell-based
[14] = organism: Homo sapiens; test: Cytotoxicity against human MYCN2 cells assessed as reduction in cell viability at 0.1 to 1 uM after 24 hrs by […] assay; type: functional, cell-based
Procedure, shortened: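 Human neuroblastoma cells were plated overnight in RPMI with 10% heat-inactivated FBS, penicillin (100 U/ml) and streptomycin (100 µg/ml), at 37 C and 5% CO₂. They were exposed to inhibitor at 0.01, 0.1 and 1 µM for 24 h. Viability was read with MTS reagent as absorbance at 490 nm. Two independent experiments were run, each in triplicate wells (n=6), and results are expressed relative to untreated control cells.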

Sequence of Proteasome Macropain subunit (Homo sapiens) (P49721 whole entry): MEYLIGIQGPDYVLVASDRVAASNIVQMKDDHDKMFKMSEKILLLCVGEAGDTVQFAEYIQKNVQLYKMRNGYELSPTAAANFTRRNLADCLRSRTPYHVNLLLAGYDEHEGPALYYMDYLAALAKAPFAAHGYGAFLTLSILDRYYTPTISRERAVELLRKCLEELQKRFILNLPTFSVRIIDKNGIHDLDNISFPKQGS

SMILES	inhibition [1]	inhibition [2]	inhibition [3]	inhibition [4]	inhibition [5]	inhibition [6]	Ki50 [2] [µM]	Ki50 [3] [µM]	Ki50 [4] [µM]	Ki50 [5] [µM]	Ki50 [6] [µM]	Activity [12]	Activity [7]	Activity [8]	Activity [9]	Activity [10]	Activity [11]	Activity [13]	Activity [14]
CCCCCCCCCCCCNC(=O)N[C@H](C(=O)N[C@H]1CSCCNC(=O)/C=C/[C@H](C)NC1=O)C(C)C	–	–	–	–	–	–	> 10	1.76	> 10	> 10	1.39	–	–	–	–	30 - 50%	30 - 50%	–	–
COc1ccc(C[C@H](NC(=O)[C@H](C)NC(=O)CN2CCOCC2)C(=O)N[C@@H](Cc2ccccc2)C(=O)[C@]2(C)CO2)cc1	–	–	–	–	–	–	2.07	–	0.11	1.32	–	–	–	–	–	–	–	–	–
CC(C)C[C@H](NC(=O)[C@H](Cc1ccccc1)NC(=O)c1cnccn1)B(O)O	–	–	–	–	–	–	0.02	–	0.01	0.03	–	–	–	–	–	–	–	Active	Active

Continued, in another order:

inhibition [1]	inhibition [2]	inhibition [3]	inhibition [4]	inhibition [5]	inhibition [6]	Ki50 [2] [µM]	Ki50 [3] [µM]	Ki50 [4] [µM]	Ki50 [5] [µM]	Ki50 [6] [µM]	Activity [12]	SMILES	Activity [7]	Activity [8]	Activity [9]	Activity [10]	Activity [11]	Activity [13]	Activity [14]
inactive	inactive	inactive	inactive	inactive	inactive	–	–	–	–	–	–	CCCCCCCCCCCCNC(=O)N[C@H](C(=O)N[C@H]1C[S+]([O-])CCNC(=O)/C=C/[C@H](C)NC1=O)C(C)C (some centres undefined)	inactive	inactive	inactive	–	–	–	–
–	–	–	–	–	–	> 10	1.07	> 10	> 10	0.74	Active	CC(C)Cc1ccc([C@H](C)C(=O)N[C@H](C(=O)N[C@H]2CSCCNC(=O)/C=C/[C@H](C)NC2=O)C(C)C)cc1	–	–	–	–	–	–	–
inactive	inactive	inactive	inactive	inactive	inactive	–	–	–	–	–	–	C[C@H]1/C=C/C(=O)NCC[S+]([O-])C[C@H](NC(=O)c2cnccn2)C(=O)N1 (some centres undefined)	inactive	inactive	inactive	–	–	–	–
inactive	inactive	inactive	inactive	inactive	inactive	–	–	–	–	–	–	C[C@H]1/C=C/C(=O)NCCSC[C@H](NC(=O)c2cnccn2)C(=O)N1	inactive	inactive	inactive	–	–	–	–
–	–	–	–	–	–	> 10	0.92	> 10	> 10	0.75	Active	CC(C)[C@H](NC(=O)c1cnccn1)C(=O)N[C@H]1CSCCNC(=O)/C=C/[C@H](C)NC1=O	–	–	–	–	–	–	–
